Activity calls are given as the source filed them. No cut-off for these calls is given here.

One data set relates to Staphylococcus aureus. Kind of data set: Antibacterial activity against Staphylococcus aureus ATCC 29213 assessed as ratio of MIC95 in presence of CaCl2 to in absence of CaCl2. It is filed as functional. Put shortly:
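S. aureus ATCC 29213, mid-log, (0.5–1) × 10^5 CFU/mL final in MHB, with or without 2 mM CaCl2 (final). Peptide serially diluted in 0.2% BSA and mixed 1:1 with cells, 24 h at 37 °C. MIC is the lowest concentration inhibiting 95% of growth by A492. Three independent experiments, each with three technical replicates.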

In data set [1] the test system is Candida albicans. Kind of data set: Antifungal activity against Candida albicans cgmcc2.2086 infected in C57BL/6 mouse model of keratitis assessed as reduction in fungal hyphae extention into corneal stroma at 1 to 5 mg/ml administered as topical eye drop every 5 mins for first 4 hrs and every 30 mins for next 7 hrs measured post-last dose by periodic acid schiff staining-based histological analysis. It is filed as functional, organism-based.

The test system of data set [2] is Candida albicans. Description: Antifungal activity against Candida albicans cgmcc2.2086 infected in C57BL/6 mouse model of keratitis assessed as reduction in fungal hyphae infiltration into corneal stroma at 1 to 5 mg/ml administered as topical eye drop every 5 mins for first 4 hrs and every 30 mins for next 7 hrs measured post-last dose by periodic acid schiff staining-based histological analysis. The class given is functional, organism-based.

Data set [3] relates to Escherichia coli. Kind of data set: Disruption of plasma membrane integrity in Escherichia coli ATCC 25922 at MBC measured after 30 mins using FITC-labeled compound by propidium iodide staining-based microscopic analysis. It is filed as organism-based. Put shortly:
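E. coli ATCC 25922 or S. aureus ATCC 29213 (OD600 0.2) incubated with FITC-labeled peptide at 1×MBC, 37 °C, 30 min. Cells washed, resuspended with PI (10 μg/mL) in PBS, smeared and imaged by superresolution microscopy using 488 and 535 nm filters for FITC and PI. Peptide-free cells served as controls. Three independent scans.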

For another data set, the system named is Lipid bilayer. Description: Induction of membrane disruption in PC/CL large unilamellar vesicles assessed as calcein-entrapped liposome leakage at 1 to 64 uM after 15 mins by spectrofluorophotometric assay relative to control. The note with it: artificial membrane, 0.25 h.
Data set [4] deals with Escherichia coli. Kind of data set: Induction of morphological changes in Escherichia coli ATCC 25922 at MBD measured after 1 hr by atomic force microscopic analysis. The class given is functional, organism-based.
The subject of data set [5] is Escherichia coli. Description: Induction of morphological changes in Escherichia coli ATCC 25922 assessed as cell content leakage at MBD measured after 1 hr by transmission electron microscopic analysis. It is filed as functional, organism-based.

As for H-AARIILRWRFR-NH2, the Ratio in the data set with Staphylococcus aureus is 4. Further, the result with Candida albicans [1], with Candida albicans [2], in the data set on Escherichia coli [3], in the data set on Escherichia coli [4] and in the data set on Escherichia coli [5] was Active. For the same substance, the Activity in the data set with Lipid bilayer was less than 5%.

(Values after ChEMBL document CHEMBL4350958, “Rational Design of Short Peptide Variants by Using Kunitzin-RE, an Amphibian-Derived Bioactivity Peptide, for Acquired Potent Broad-Spectrum Antimicrobial and Improved Therapeutic Potential of Commensalism Coinfection of Pathogens” (J Med Chem, 2019).)
